The list is not random: actives were taken first. Their share in the collection is about 3.8%.
KCNK9 inh – blocks the human KCNK9 two-pore domain potassium channel | Q9NPC2 | HEK293 KCNK9, FluxOR thallium flux fluorescence; active compounds read low | B-score at 10 µM | hit rate 1.2% among 310,000 | AID 488922;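 active = ratio B-score over 3 SD below the library mean, with starting fluorescence within 5 SD of its mean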;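 also: negative B-score means less thallium flux so channel inhibition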
KCNQ1 block – blocks the human KCNQ1 potassium channel; AID 2642; P51787; CHO-K1 KCNQ1, FluxOR thallium flux fluorescence; active compounds read high; B-score at 10 µM; hit rate 1.3% among 310,000;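 active = compounds whose thallium flux B-score, printed positive for inhibition, exceeds three library SD while starting fluorescence stays within three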;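 also: channel opened by potassium depolarization with thallium stimulus after 20 min compound exposure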
hERG protect – shields human hERG channel from block by proarrhythmic agents; CHO-hERG, FluxOR thallium flux, dofetilide IC70 present; Q12809; AID 1511; activation (rescue from dofetilide block), less the hit threshold, % at 10 µM; hit rate 0.51% among 310,000;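 active = activation above the mean of controls blocked by dofetilide plus 5 SD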;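 also: thallium influx through hERG after potassium depolarization seen as dye fluorescence rise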
Kir21 block – Kir2.1 (mouse) channel inhibition; P35561; B-score at 10 µM; AID 1672; HEK293-Kir2.1, FluxOR thallium flux fluorescence; active compounds read low; hit rate 0.85% among 310,000;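 active = fluorescence ratio B-score at or below minus 3 SD of library scores, with starting-brightness B-score within 2 SD, cut at about -4.2 in these data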;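 also: channel flux triggered by added potassium and thallium sulfate stimulus; B-score of peak minus minimum fluorescence over baseline after thallium stimulus; more negative B-score means stronger Kir2.1 block with less thallium influx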
Target sequence (P35561 whole entry, looked up): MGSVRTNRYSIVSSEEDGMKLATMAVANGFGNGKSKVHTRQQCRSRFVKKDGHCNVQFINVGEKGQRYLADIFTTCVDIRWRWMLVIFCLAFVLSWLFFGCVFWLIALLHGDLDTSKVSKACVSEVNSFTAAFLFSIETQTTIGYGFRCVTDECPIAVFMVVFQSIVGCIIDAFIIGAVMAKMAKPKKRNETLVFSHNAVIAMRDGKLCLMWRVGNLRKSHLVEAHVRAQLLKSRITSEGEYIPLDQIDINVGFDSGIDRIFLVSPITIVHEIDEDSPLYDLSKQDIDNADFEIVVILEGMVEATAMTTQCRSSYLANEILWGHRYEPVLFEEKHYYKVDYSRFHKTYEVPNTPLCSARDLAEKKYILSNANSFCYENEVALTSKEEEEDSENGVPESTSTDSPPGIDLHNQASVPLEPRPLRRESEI
KCNK3 block – human KCNK3 channel inhibition, primary screen. B-score at 10 µM. O14649. hit rate 0.84% among 340,000. CHO-KCNK3 thallium flux, FluxOR fluorescence; active compounds read low;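 active = B-score under library mean minus 4 SD, starting fluorescence ratio at most library mean plus 5 SD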;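 also: more negative B-score means stronger inhibition of thallium flux through KCNK3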
KCNQ1 act – human KCNQ1 channel potentiation or activation | P51787 | CHO-K1 KCNQ1, thallium flux FluxOR fluorescence; active compounds read high | B-score at 10 µM | hit rate 0.35% among 310,000 | AID 2648;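 active = fluorescence ratio B-score, a plate-corrected score, at least three library SD, with initial intensity B-score within 5 SD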
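Assay system: stable KCNQ1 CHO-K1 line; medium: assay buffer, equal DMSO in all wells; timing: 90 min dye loading and 20 min compound exposure, both at room temperature; technique: kinetic FluxOR thallium fluorescence, 10-s 1-Hz baseline, 110-s post-stimulus read; read-out basis: B score of baseline-normalized fluorescence ratio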
Each line names hits and unclear results; the compound was inactive in the other large screens; ! = repeats disagree.

O=S(=O)(NCCCc1ccccc1)c1ccccc1	none
C[C@H](CO)N1C[C@H](C)[C@@H](CN(C)S(=O)(=O)c2cn(C)cn2)Oc2c(NC(=O)Nc3ccc4c(c3)OCO4)cccc2C1=O	none (no result: KCNK9 inh, KCNQ1 block, hERG protect, Kir21 block, KCNQ1 act)
S=c1nc(C23CC4CC(CC(C4)C2)C3)[nH][nH]1	none
COc1ccc(S(=O)(=O)N2CCNCC2)cc1	hERG protect 6.5
O=C(N/N=C/c1cn(-c2ccccc2)nc1-c1cccnc1)c1ccc(F)cc1	none
COc1cc(/C=C2\SC(c3ccccc3)=NC2=O)cc(Cl)c1O	KCNK3 block -10.4
O=C(Nc1ccccc1O)C(c1ccccc1)c1ccccc1	KCNQ1 block 6
C/C(=N\NC(=O)c1ccccc1O)c1ccc(Br)s1	hERG protect 5.4
O=C(/C=C/c1ccc([N+](=O)[O-])cc1)c1ccccc(=O)c1O	none (no result: KCNK9 inh, KCNQ1 block, hERG protect, Kir21 block, KCNQ1 act)
CCN(CC)C(=O)Cn1cc(C(=O)C(=O)N2CC=C(c3ccccc3)CC2)c2ccccc21	hERG protect 38
Cc1ccccc1NS(=O)(=O)c1cc(C(=O)N2CCCC2)ccc1Cl	none
Cc1ccccc1CSCC(=O)Nc1ccccc1-c1ccccc1	Kir21 block -6.9
NC(=O)c1nsc(C(=O)N(Cc2ccc(F)cc2)C(C(=O)NCC2CCCO2)c2ccc(O)cc2)c1N (stereo not given)	none
O=C1NC(c2cccc(Cl)c2)Oc2ccccc21 (stereo not given)	hERG protect 6.3
CN1CCN(c2ccccc2NC(=O)c2ccc(Br)o2)CC1	none
COc1ccc(CC(=O)Nc2nnc(CC(C)C)s2)cc1S(=O)(=O)N1CCOCC1	none (no result: KCNK9 inh, KCNQ1 block, hERG protect, Kir21 block, KCNQ1 act)
Cc1cc(O)c(/C=N/OCc2ccc(Cl)cc2Cl)c(=O)o1	none
CC(C)CC1NC(=O)N(CC(=O)Nc2ccc(OCc3ccccc3)cc2)C1=O (stereo not given)	none (no result: KCNK9 inh, KCNQ1 block, hERG protect, Kir21 block, KCNQ1 act)
O=[N+]([O-])c1ccc(CN2CCOCCOCCN(Cc3ccc([N+](=O)[O-])cc3)CCOCC2)cc1	KCNK9 inh -7.2
Cn1c(SCc2cccc(C#N)c2)nc2ccccc2c1=O	KCNK9 inh -7
CC(C)(C)c1cc[n+](-c2[nH]c(=O)sc2/C=N/NC([S-])=Nc2ccccc2)cc1	KCNQ1 block 8
COc1ccc(/C(C)=N/NC(=O)CNC(=O)/C=C\c2ccccc2OC)c(OC)c1	none
Cc1ccc2cccc(S(=O)(=O)Nc3ccc4c(c3)OCO4)c2n1	Kir21 block -5.32
COc1ccc(C(=O)/C=C/c2ccc(OCc3ccccc3)cc2)cc1CSCC(=O)O	none
COc1ccc(CCN2CC(C(=O)NCc3nc(C)c(C)s3)CCC2=O)cc1 (stereo not given)	none
c1ccc(-c2nc3ccccn3c2NCc2ccc3c(c2)OCO3)cc1	none
CN(CC(=O)Nc1ccc(F)c(F)c1F)C(=O)CN1C(=O)C2CCCCC2C1=O (stereo not given)	none
CCCCN(CCCC)C(=O)c1cc(Cl)ccc1[N+](=O)[O-]	Kir21 block -7
CC1(C)C(/C=C/C=C/C=C/C=C2\N(CCCCS(=O)(=O)O)c3ccc4ccccc4c3C2(C)C)=[N+](CCCCS(=O)(=O)[O-])c2ccc3ccccc3c21	none (no result: KCNK9 inh, KCNQ1 block, hERG protect, Kir21 block, KCNQ1 act)
Cc1ccc(C)c(N2CCN(CCCNC(=O)Cn3cccc3C(=O)c3ccccc3)CC2)c1	Kir21 block -5.4
C=CCn1c(SCC(=O)O)nc2sc(CC)cc2c1=O	none
O=C(Nc1ccccc1C(=O)O)c1cncc(Br)c1	hERG protect 6.6
COc1ccc(CC(=O)NC2CCSc3ccccc32)c(OC)c1 (stereo not given)	Kir21 block -5.9
O=C(N/N=C/c1cn(-c2ccccc2)nc1-c1cc2ccccc2o1)c1ccncc1	none
Cc1ccc(S(=O)(=O)CC(=O)Nc2nc(-c3ccccc3)cs2)cc1	KCNQ1 block 6
CCCCCn1nc(C(=O)N2CCc3ccccc32)c2ccccc2c1=O	KCNK3 block -10 (no result: KCNK9 inh, KCNQ1 block, hERG protect, Kir21 block, KCNQ1 act)
CC(C)CN=Cc1c(O)c([N+](=O)[O-])cc2oc3c(c12)CCCC3	KCNQ1 act 15
O=C(Nc1ccccc1)Nc1ccc(O)c2ccccc12	KCNQ1 block 6
CC(=O)NN1C(=O)/C(=C\c2ccc(Br)o2)SC1=S	Kir21 block -5
CCCCC(=O)Nc1c2c(nn1-c1ccc(C)cc1)CS(=O)(=O)C2	none
O=C(Nc1ccc(OCC(F)(F)C(F)F)c(C(F)(F)F)c1)c1ccccc1O	KCNK9 inh -6.6
O=C(CCC(=O)c1ccc(Cl)cc1)OCn1nnc2ccccc2c1=O	none (no result: KCNK9 inh, KCNQ1 block, hERG protect, Kir21 block, KCNQ1 act)
COc1ccc(C)cc1S(=O)(=O)N1CCc2ccccc2C1	Kir21 block -4.3
N#Cc1ccc(COC(=O)CCc2c[nH]c3ccccc23)cc1	none
COCCCn1c(=O)c2ccccc2n(Cc2ccc(C)cc2)c1=O	KCNK9 inh -7.7
CCOC(=O)N1CCN(CC(O)COCCC23CC4CC(CC(C4)C2)C3)CC1 (stereo not given)	none
CCCCCCC(=O)Nc1ccc(C(=O)N/N=C/c2cccnc2)cc1	none
Cc1ccc2nc(/C(C#N)=C\c3ccc(N4CCOCC4)o3)[nH]c2c1	KCNQ1 block 6
O=C(Oc1ccc(Br)cc1C(=S)N1CCCC1)c1ccccc1Cl	KCNK9 inh -8
CCn1c(/C=C/Nc2ccccc2)[n+](CC)c2cc(Cl)c(Cl)cc21	Kir21 block -7.02
COc1ccccc1OCCNC(=O)Cc1ccc(S(=O)(=O)N2CCOCC2)s1	none
O=C1CCC(C(=O)N2CCCO2)CN1Cc1cccc(C(F)(F)F)c1 (stereo not given)	none
CSc1nc(N)nc2c1ncn2CC(=O)N[C@H](C)c1cccc2ccccc12	none (no result: KCNK9 inh, KCNQ1 block, hERG protect, Kir21 block, KCNQ1 act)
COn1c2c(c3c4no[n+]([O-])c4ccc31)CCCC2	none
CNC(=S)N(CCc1c(C)[nH]c2ccc(C)cc12)Cc1ccco1	Kir21 block -5.03
Cc1cc(Cl)c(OCCOCCN2CCCC(C)C2)c(Br)c1 (stereo not given)	Kir21 block -4.3
O=c1cc(-c2ccc(Cl)cc2)nc(N2CCN(c3ccccc3)CC2)[nH]1	KCNK9 inh -7.22
COc1cc2c(cc1OC)CN(c1ccc3ccccc3n1)CC2	Kir21 block -11.1
CC1(c2ccc(NC(=O)c3ccccc3F)cc2)CC1(Cl)Cl (stereo not given)	none
Cc1sc2ncnc(NC3CCN(Cc4ccccc4)CC3)c2c1C	Kir21 block -5.5
CCOC(=S)NC(=O)c1sc2ccccc2c1Cl	hERG protect 22, KCNQ1 act 96
CCOC(=O)C1=C(C)NC(C)=C(C(=O)OCC)C1c1ccccc1/C=C/C(=O)OC(C)(C)C	KCNQ1 block 8 (no result: KCNK3 block)
CCc1ccc2c(Cl)c(C(=O)N/N=C/c3c[nH]c4ccccc34)sc2c1	KCNQ1 block 6
O=C(NNC(=O)c1cc2ccccc2[nH]1)OCc1ccccc1	none (no result: KCNK9 inh, KCNQ1 block, hERG protect, Kir21 block, KCNQ1 act)
Cc1cc2nc(C(C)(C)C)cc(N)n2n1	none

Screens from PubChem.
